Measured values reported in ChEMBL document CHEMBL1142087 (Antimicrob Agents Chemother, 2007).

What was measured:
[1] = tested on: Mus musculus; assay: Toxicity in BALB/c mouse assessed as survival at 300 mg/kg/day, po qid for 5 days; assay type: organism-based; parameters: route oral; details: in vivo, 120 h
Summary of the method: (§1)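 Uninfected female BALB/c toxicity controls (18–21 g), 3 mice per dose, were run in parallel with the infection studies and received 5-day oral treatment. Body weight was taken before treatment and 18 h after the last dose.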

[2] = tested on: Mus musculus; assay: Effect on weight change in BALB/c mouse at 300 mg/kg/day, po qid measured after 18 hrs of final treatment; assay type: ADME, organism-based; parameters: route oral; details: in vivo
Summary of the method: (§2)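 Uninfected toxicity-control BALB/c mice, 3 per dose, were dosed orally on the same schedule as infected groups. Each mouse was weighed before treatment and 18 h after the last dose. Weight change is the difference. Mice were watched for overt toxicity and death for 21 days.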

[3] = tested on: Mus musculus; assay: Effect on weight change in BALB/c mouse at 100 mg/kg/day, po once daily for 5 days measured after 18 hrs of final treatment; assay type: ADME, organism-based; parameters: route oral; details: in vivo; summary of the method: as §2
[4] = Cytotoxicity against MDCK cells; assay type: cell-based, Canis lupus familiaris; details: dog
Summary of the method: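 MDCK cells in MEM were exposed to eight test concentrations in half-log10 steps at 37°C. Untreated toxicity and normal-medium controls were included. CC50 was taken as the 50% cytotoxic concentration. Results are from two to five experiments.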

[5] = tested on: Mus musculus; assay: Effect on weight change in BALB/c mouse at 30 mg/kg/day, po twice daily for 5 days measured after 18 hrs of final treatment; assay type: ADME, organism-based; parameters: route oral; details: in vivo; summary of the method: as §2
[6] = tested on: Mus musculus; assay: Toxicity in BALB/c mouse assessed as survival at 100 mg/kg/day, po twice daily; assay type: organism-based; parameters: route oral; details: in vivo; summary of the method: as §1
[7] = tested on: Mus musculus; assay: Toxicity in BALB/c mouse assessed as survival at 300 mg/kg/day, po twice daily; assay type: organism-based; parameters: route oral; details: in vivo; summary of the method: as §1
[8] = tested on: Mus musculus; assay: Effect on weight change in BALB/c mouse at 3 mg/kg/day, po once daily for 5 days measured after 18 hrs of final treatment; assay type: ADME, organism-based; parameters: route oral; details: in vivo; summary of the method: as §2
[9] = tested on: Mus musculus; assay: Toxicity in BALB/c mouse assessed as survival at 3 mg/kg/day, po twice daily; assay type: organism-based; parameters: route oral; details: in vivo; summary of the method: as §1
[10] = tested on: Mus musculus; assay: Effect on weight change in BALB/c mouse at 300 mg/kg/day, po once daily for 5 days measured after 18 hrs of final treatment; assay type: ADME, organism-based; parameters: route oral; details: in vivo; summary of the method: as §2
[11] = tested on: Mus musculus; assay: Toxicity in BALB/c mouse assessed as survival at 300 mg/kg/day, po once daily; assay type: organism-based; parameters: route oral; details: in vivo; summary of the method: as §1
[12] = tested on: Mus musculus; assay: Effect on weight change in BALB/c mouse at 100 mg/kg/day, po qid measured after 18 hrs of final treatment; assay type: ADME, organism-based; parameters: route oral; details: in vivo; summary of the method: as §2
[13] = tested on: Mus musculus; assay: Toxicity in BALB/c mouse assessed as survival at 100 mg/kg/day, po qid for 5 days; assay type: organism-based; parameters: route oral; details: in vivo, 120 h; summary of the method: as §1
[14] = tested on: Mus musculus; assay: Effect on weight change in BALB/c mouse at 10 mg/kg/day, po twice daily for 5 days measured after 18 hrs of final treatment; assay type: ADME, organism-based; parameters: route oral; details: in vivo; summary of the method: as §2
[15] = tested on: Mus musculus; assay: Effect on weight change in BALB/c mouse at 30 mg/kg/day, po once daily for 5 days measured after 18 hrs of final treatment; assay type: ADME, organism-based; parameters: route oral; details: in vivo; summary of the method: as §2
[16] = tested on: Mus musculus; assay: Effect on weight change in BALB/c mouse at 300 mg/kg/day, po twice daily for 5 days measured after 18 hrs of final treatment; assay type: ADME, organism-based; parameters: route oral; details: in vivo; summary of the method: as §2
[17] = tested on: Mus musculus; assay: Effect on weight change in BALB/c mouse at 100 mg/kg/day, po twice daily for 5 days measured after 18 hrs of final treatment; assay type: ADME, organism-based; parameters: route oral; details: in vivo; summary of the method: as §2
[18] = tested on: Mus musculus; assay: Toxicity in BALB/c mouse assessed as survival at 10 mg/kg/day, po once daily; assay type: organism-based; parameters: route oral; details: in vivo; summary of the method: as §1
[19] = tested on: Mus musculus; assay: Toxicity in BALB/c mouse assessed as survival at 33 mg/kg/day, po qid for 5 days; assay type: organism-based; parameters: route oral; details: in vivo, 120 h; summary of the method: as §1
[20] = tested on: Mus musculus; assay: Effect on weight change in BALB/c mouse at 3 mg/kg/day, po twice daily for 5 days measured after 18 hrs of final treatment; assay type: ADME, organism-based; parameters: route oral; details: in vivo; summary of the method: as §2
[21] = tested on: Mus musculus; assay: Effect on weight change in BALB/c mouse at 33 mg/kg/day, po qid measured after 18 hrs of final treatment; assay type: ADME, organism-based; parameters: route oral; details: in vivo; summary of the method: as §2
[22] = tested on: Mus musculus; assay: Toxicity in BALB/c mouse assessed as survival at 10 mg/kg/day, po twice daily; assay type: organism-based; parameters: route oral; details: in vivo; summary of the method: as §1
[23] = tested on: Mus musculus; assay: Toxicity in BALB/c mouse assessed as survival at 3 mg/kg/day, po once daily; assay type: organism-based; parameters: route oral; details: in vivo; summary of the method: as §1
[24] = tested on: Mus musculus; assay: Toxicity in BALB/c mouse assessed as survival at 30 mg/kg/day, po once daily; assay type: organism-based; parameters: route oral; details: in vivo; summary of the method: as §1
[25] = tested on: Mus musculus; assay: Toxicity in BALB/c mouse assessed as survival at 100 mg/kg/day, po once daily; assay type: organism-based; parameters: route oral; details: in vivo; summary of the method: as §1
[26] = tested on: Mus musculus; assay: Toxicity in BALB/c mouse assessed as survival at 30 mg/kg/day, po twice daily; assay type: organism-based; parameters: route oral; details: in vivo; summary of the method: as §1
[27] = tested on: Mus musculus; assay: Effect on weight change in BALB/c mouse at 10 mg/kg/day, po once daily for 5 days measured after 18 hrs of final treatment; assay type: ADME, organism-based; parameters: route oral; details: in vivo; summary of the method: as §2
[28] = tested on: Influenza A virus; assay: Inhibition of Influenza A virus (A/gull/Pennsylvania/4175/83 (H5N1)) replication in MDCK cells by virus yield reduction assay; assay type: functional
[29] = tested on: Influenza A virus; assay: Inhibition of influenza A virus (A/duck/Minnesota/1525/1981 (H5N1)) replication in MDCK cells by virus yield reduction assay; assay type: functional

For `NC(=O)c1nc(F)c[nH]c1=O` [FAVIPIRAVIR], the Activity [1] was “Non-toxic”, the Activity [2] was 0.6 g and the Activity [3] was 0.4 g. For the same compound, the CC50 [4] was > 641 µM, the Activity [5] was 0.1 g and the Activity [6] was “Non-toxic”. The Activity [7] was “Non-toxic”, the Activity [8] was 0.3 g and the Activity [9] was “Non-toxic”. For the same compound, the Activity [10] was 0.4 g, the Activity [11] was “Non-toxic” and the Activity [12] was 1.1 g. For the same compound, the Activity [13] was “Non-toxic”, the Activity [14] was 0.1 g and the Activity [15] was 0.7 g. The Activity [16] was 0.2 g, the Activity [17] was 1 g and the Activity [18] was “Non-toxic”. For the same compound, the Activity [19] was “Non-toxic”, the Activity [20] was 0.8 g and the Activity [21] was 0.2 g. For the same compound, the Activity [22] was “Non-toxic”, the Activity [23] was “Non-toxic” and the Activity [24] was “Non-toxic”. For the same compound, the Activity [25] was “Non-toxic”, the Activity [26] was “Non-toxic” and the Activity [27] was 0.6 g.
For `NC(=O)c1ncn([C@@H]2O[C@H](CO)[C@@H](O)[C@H]2O)n1` [RIBAVIRIN], the CC50 [4] was 2340 µM, the EC90 [28] was 32 µM and the EC90 [29] was 20.1 µM.
With `CC(=O)N[C@H]1[C@H]([C@H](O)[C@H](O)CO)OC(C(=O)O)=C[C@@H]1NC(=N)N` [ZANAMIVIR] the CC50 [4] was > 3610 µM, the EC90 [28] was 1.23 µM and the EC90 [29] was 0.96 µM.
